Reference: ChEMBL document CHEMBL1134450, “Solid-phase synthesis of a nonpeptide RGD mimetic library: new selective alphavbeta3 integrin antagonists” (J Med Chem, 2001)
Where a SMILES comes first, the peptide text is derived from it. [ ]: non-standard residue; d: D form. NMeF = CN[C@@H](Cc1ccccc1)C(=O)O; azaGly = NNC(=O)O

Assays:
[1] = Partition coefficient (logP); format: physicochemical; details: octanol/water
[2] = biological target: Integrin alpha-V/beta-3 (Homo sapiens, UniProt P05106+P06756); experiment: Inhibitory activity against vitronectin receptor (alpha V beta 3); format: protein-complex assay
Integrin alpha-V/beta-3, sequence (P05106 27-788 limits assumed): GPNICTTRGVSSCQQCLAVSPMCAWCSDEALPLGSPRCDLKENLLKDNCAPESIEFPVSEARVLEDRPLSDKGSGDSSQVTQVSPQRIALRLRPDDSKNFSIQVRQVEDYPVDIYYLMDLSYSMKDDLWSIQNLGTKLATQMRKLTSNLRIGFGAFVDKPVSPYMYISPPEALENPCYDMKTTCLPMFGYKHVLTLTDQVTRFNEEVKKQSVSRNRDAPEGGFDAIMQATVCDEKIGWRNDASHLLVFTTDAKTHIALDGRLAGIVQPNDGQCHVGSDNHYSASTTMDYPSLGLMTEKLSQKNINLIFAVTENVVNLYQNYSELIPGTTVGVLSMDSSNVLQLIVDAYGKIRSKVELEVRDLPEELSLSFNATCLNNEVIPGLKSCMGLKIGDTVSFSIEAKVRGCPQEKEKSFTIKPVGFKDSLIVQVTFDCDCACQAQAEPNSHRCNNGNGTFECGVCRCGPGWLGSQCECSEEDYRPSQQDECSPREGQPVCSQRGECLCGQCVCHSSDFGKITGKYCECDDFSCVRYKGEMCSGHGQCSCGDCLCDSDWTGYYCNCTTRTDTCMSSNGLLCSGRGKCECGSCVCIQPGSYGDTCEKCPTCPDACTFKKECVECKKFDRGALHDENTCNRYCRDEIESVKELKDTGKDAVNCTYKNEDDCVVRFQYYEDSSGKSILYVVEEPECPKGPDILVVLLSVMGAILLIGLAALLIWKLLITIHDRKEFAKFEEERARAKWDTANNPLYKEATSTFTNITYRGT
Integrin alpha-V/beta-3, sequence (P06756 31-889 limits assumed): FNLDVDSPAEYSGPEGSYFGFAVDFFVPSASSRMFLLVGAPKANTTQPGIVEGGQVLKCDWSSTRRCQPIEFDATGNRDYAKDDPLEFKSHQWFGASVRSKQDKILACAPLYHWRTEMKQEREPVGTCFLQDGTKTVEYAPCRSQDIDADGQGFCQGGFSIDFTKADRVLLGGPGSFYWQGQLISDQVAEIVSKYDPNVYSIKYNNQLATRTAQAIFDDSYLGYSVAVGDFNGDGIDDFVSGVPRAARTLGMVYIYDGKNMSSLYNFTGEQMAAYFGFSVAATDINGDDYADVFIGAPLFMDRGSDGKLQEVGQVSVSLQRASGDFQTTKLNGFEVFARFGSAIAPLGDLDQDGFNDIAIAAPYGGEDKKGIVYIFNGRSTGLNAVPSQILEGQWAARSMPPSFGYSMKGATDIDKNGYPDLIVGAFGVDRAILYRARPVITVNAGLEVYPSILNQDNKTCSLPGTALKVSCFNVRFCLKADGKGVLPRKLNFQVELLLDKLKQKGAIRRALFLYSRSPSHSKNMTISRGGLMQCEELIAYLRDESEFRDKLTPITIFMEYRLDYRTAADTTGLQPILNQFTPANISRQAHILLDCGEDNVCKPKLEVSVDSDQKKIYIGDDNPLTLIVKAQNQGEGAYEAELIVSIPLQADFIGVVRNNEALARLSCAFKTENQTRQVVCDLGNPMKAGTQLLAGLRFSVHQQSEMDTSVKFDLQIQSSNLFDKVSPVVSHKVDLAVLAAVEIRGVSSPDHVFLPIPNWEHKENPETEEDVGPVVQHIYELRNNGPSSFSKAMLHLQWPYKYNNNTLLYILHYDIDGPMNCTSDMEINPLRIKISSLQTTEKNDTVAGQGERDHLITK
Integrin alpha-V/beta-3, sequence (P06756 891-1048 limits assumed): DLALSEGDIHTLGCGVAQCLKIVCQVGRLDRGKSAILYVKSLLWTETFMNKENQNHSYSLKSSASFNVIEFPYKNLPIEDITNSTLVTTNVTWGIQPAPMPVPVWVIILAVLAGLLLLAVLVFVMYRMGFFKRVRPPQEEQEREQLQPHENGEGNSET
Summary of the method: (§1)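 Solid-phase competition binding. αvβ3 was recombinant, from baculovirus, purified on LM609 antibody column, paired with biotinylated human vitronectin. αIIbβ3 was paired with biotinylated human fibrinogen. Integrins coated at 1 µg/mL, blocked, then compounds serially diluted and co-incubated with ligand (1 µg/mL), 37 °C, 3 h. Read-out was alkaline-phosphatase anti-biotin.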

[3] = biological target: Integrin alpha-IIb/beta-3 (Homo sapiens, UniProt P05106+P08514); experiment: Inhibitory activity against alpha IIb beta 3 integrin; format: protein-complex assay; summary of the method: as §1
Integrin alpha-IIb/beta-3, sequence (P05106 27-788 limits assumed): as the sequence (P05106 27-788 limits assumed) above
Integrin alpha-IIb/beta-3, sequence (P08514 32-887 limits assumed): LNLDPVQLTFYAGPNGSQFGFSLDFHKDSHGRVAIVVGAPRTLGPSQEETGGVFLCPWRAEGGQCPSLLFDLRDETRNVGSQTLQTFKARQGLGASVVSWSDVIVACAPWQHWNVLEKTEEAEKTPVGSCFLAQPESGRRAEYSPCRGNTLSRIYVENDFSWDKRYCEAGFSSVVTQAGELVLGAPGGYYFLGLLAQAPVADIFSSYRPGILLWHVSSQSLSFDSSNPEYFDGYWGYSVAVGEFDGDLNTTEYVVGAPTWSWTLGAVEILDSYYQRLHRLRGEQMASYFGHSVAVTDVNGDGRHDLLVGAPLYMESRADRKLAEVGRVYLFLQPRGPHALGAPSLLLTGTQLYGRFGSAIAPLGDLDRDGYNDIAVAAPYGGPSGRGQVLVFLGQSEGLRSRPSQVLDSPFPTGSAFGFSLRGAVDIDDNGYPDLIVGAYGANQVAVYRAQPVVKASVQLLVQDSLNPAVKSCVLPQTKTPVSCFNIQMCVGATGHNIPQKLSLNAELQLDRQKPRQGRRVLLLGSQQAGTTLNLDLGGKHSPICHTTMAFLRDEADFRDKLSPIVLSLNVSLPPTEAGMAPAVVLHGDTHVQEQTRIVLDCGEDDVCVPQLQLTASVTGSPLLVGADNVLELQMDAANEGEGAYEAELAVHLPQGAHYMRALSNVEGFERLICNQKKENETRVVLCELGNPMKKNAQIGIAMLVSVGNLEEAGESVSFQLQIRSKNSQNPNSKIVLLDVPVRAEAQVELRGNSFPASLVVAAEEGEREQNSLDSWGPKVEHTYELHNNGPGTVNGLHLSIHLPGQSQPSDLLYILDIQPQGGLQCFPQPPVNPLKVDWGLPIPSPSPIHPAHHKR
Integrin alpha-IIb/beta-3, sequence (P08514 891-1039 limits assumed): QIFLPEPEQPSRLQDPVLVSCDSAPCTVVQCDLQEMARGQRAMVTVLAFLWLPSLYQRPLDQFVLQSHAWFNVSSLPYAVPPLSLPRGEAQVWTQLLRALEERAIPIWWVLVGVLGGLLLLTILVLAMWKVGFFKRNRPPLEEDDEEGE

[4] = biological target: Integrin alpha-V/beta-3 and alpha-IIb/beta 3 (Homo sapiens) (UniProt P05106+P06756+P08514); experiment: Selectivity designates the quotient of affinities to integrins alpha v beta-3 and alpha IIb beta3; format: protein assay
Summary of the method: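 Quotient of IC50 values from the immobilized-integrin competition assays: αvβ3 against biotinylated vitronectin and αIIbβ3 against biotinylated fibrinogen. Ligand at 1 µg/mL, 37 °C, 3 h, anti-biotin alkaline-phosphatase detection. IC50 came from sigmoid fits of triplicates.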

Structure (SMILES) | logP [1] | IC50 [2] [nM] | IC50 [3] [nM] | Selectivity [4]
Cc1ccnc(NCCCCC(=O)NNC(=O)NC(CC(=O)O)c2ccc(Br)cc2)c1 (stereo unspecified) | 2.47 | 7 | – | –
N=C(N)Nc1cccc(C(=O)NNC(=O)CC(CC(=O)O)c2ccc(Br)cc2)c1 (stereo unspecified) | 1.95 | 2 | > 1000 | –
N=C(N)Nc1cccc(C(=O)NNC(=O)CC(CC(=O)O)c2ccccc2)c1 (stereo unspecified) | 1.13 | 15 | > 10000 | –
Cc1ccnc(NCCCCC(=O)NNC(=O)NC(CC(=O)O)c2cc(Cl)cc(Cl)c2)c1 (stereo unspecified) | 2.76 | 80 | > 10000 | –
CC(=N)Nc1cccc(C(=O)NNC(=O)CC(CC(=O)O)c2ccccc2)c1 (stereo unspecified) | 1.44 | 23 | > 10000 | –
O=C(O)CC(CC(=O)NNC(=O)c1cccc(Nc2ccccn2)c1)c1cc(Cl)cc(Cl)c1 (stereo unspecified) | 3.54 | 210 | – | –
N=C(N)Nc1cccc(C(=O)NNC(=O)NC(CC(=O)O)c2ccccc2)c1 (stereo unspecified) | 0.7 | 0.8 | 8500 | –
CC(C)[C@@H]1NC(=O)[C@H](CCCN=C(N)N)NC(=O)NNC(=O)[C@H](CC(=O)O)NC(=O)[C@H](Cc2ccccc2)N(C)C1=O (cyclo(D[azaGly]RV[NMeF])) | – | – | – | 270
COc1ccc(C(CC(=O)O)CC(=O)NNC(=O)CCCCNc2cc(C)ccn2)cc1 (stereo unspecified) | 1.94 | 22 | > 10000 | –
CC(C)[C@@H]1NC(=O)[C@H](CCCN=C(N)N)NC(=O)CNC(=O)[C@H](CC(=O)O)NC(=O)[C@H](Cc2ccccc2)N(C)C1=O (cyclo(DGRV[NMeF])) | – | – | – | 1460
N=C(N)Nc1cccc(C(=O)NNC(=O)NC(CC(=O)O)c2ccc(OC(F)(F)F)cc2)c1 (stereo unspecified) | 2.23 | 3 | > 1000 | –
Cc1ccnc(NCCCCC(=O)NNC(=O)CC(CC(=O)O)c2ccccc2)c1 (stereo unspecified) | 2.07 | 7 | > 10000 | –
Cc1ccnc(NCCCCC(=O)NNC(=O)NCCC(=O)O)c1 | -0.07 | 1400 | – | –
NC(=O)C(CC(=O)O)NC(=O)NNC(=O)c1cccc(N=C(N)N)c1 (stereo unspecified) | -2.42 | 150 | > 10000 | –
COc1ccc(C(CC(=O)O)CC(=O)NNC(=O)c2cccc(N=C(C)N)c2)cc1 (stereo unspecified) | 1.31 | 37 | > 1000 | –
CC(N)=Nc1cccc(C(=O)NNC(=O)CC(CC(=O)O)c2ccc(Br)cc2)c1 (stereo unspecified) | 2.27 | 40 | > 1000 | –
Cc1ccnc(NCCCCC(=O)NNC(=O)CC(CC(=O)O)c2ccc(-c3ccccc3)cc2)c1 (stereo unspecified) | – | 3 | – | 1000
N=C(N)Nc1cccc(C(=O)NNC(=O)CC(CC(=O)O)c2ccc(F)cc2)c1 (stereo unspecified) | 1.28 | 4 | > 1000 | –
NC(N)=Nc1cccc(C(=O)NNC(=O)NC(CC(=O)O)c2cc(Cl)cc(Cl)c2)c1 (stereo unspecified) | 1.82 | 1 | > 1000 | –
Cc1ccnc(NCCCCC(=O)NNC(=O)NC(CC(=O)O)c2ccc(F)cc2)c1 (stereo unspecified) | 1.8 | 48 | > 10000 | –
CC(=N)Nc1cccc(C(=O)NNC(=O)CC(CC(=O)O)c2ccc(-c3ccccc3)cc2)c1 (stereo unspecified) | 3.11 | 26 | > 1000 | –
Cc1ccnc(NCCCCC(=O)NNC(=O)CC(CC(=O)O)c2ccc(F)cc2)c1 (stereo unspecified) | 2.23 | 35 | – | –
CC(=N)Nc1cccc(C(=O)NNC(=O)CC(CC(=O)O)c2ccc(Cl)cc2)c1 (stereo unspecified) | 2 | 160 | 8000 | –

Structure (SMILES) | logP [1] | IC50 [2] [nM] | IC50 [3] [nM] | Selectivity [4]
COc1ccc(C(CC(=O)O)NC(=O)NNC(=O)CCCCNc2cc(C)ccn2)cc1 (stereo unspecified) | 1.52 | 42 | > 10000 | –
CC(=N)Nc1cccc(C(=O)NNC(=O)CC(CC(=O)O)c2ccc(F)cc2)c1 (stereo unspecified) | 1.6 | 160 | > 1000 | –
Cc1ccnc(NCCCCC(=O)NNC(=O)NC(CC(=O)O)c2ccccc2)c1 (stereo unspecified) | 1.64 | 37 | > 10000 | –
Cc1ccnc(NCCCCC(=O)NNC(=O)NC(CC(=O)O)c2ccc(Cl)cc2)c1 (stereo unspecified) | 2.2 | 0.3 | 7000 | –
N=C(N)Nc1cccc(C(=O)NNC(=O)CC(CC(=O)O)c2ccc(-c3ccccc3)cc2)c1 (stereo unspecified) | 2.8 | 0.7 | 1000 | –
Cc1ccnc(NCCCCC(=O)NNC(=O)CC(CC(=O)O)c2ccc(Br)cc2)c1 (stereo unspecified) | 2.9 | 6 | 9000 | –
Cc1ccnc(NCCCCC(=O)NNC(=O)NC(CC(=O)O)c2ccc(OC(F)(F)F)cc2)c1 (stereo unspecified) | 3.17 | 130 | – | –
N=C(N)Nc1cccc(C(=O)NNC(=O)NC(CC(=O)O)c2ccc(Br)cc2)c1 (stereo unspecified) | 1.53 | 1 | > 1000 | –
Cc1ccnc(NCCCCC(=O)NNC(=O)CC(CC(=O)O)c2ccc(Cl)cc2)c1 (stereo unspecified) | 2.63 | 15 | – | –
COc1ccc(C(CC(=O)O)NC(=O)NNC(=O)c2cccc(N=C(N)N)c2)cc1 (stereo unspecified) | 0.58 | 0.9 | > 1000 | –
N=C(N)Nc1cccc(C(=O)NNC(=O)NC(CC(=O)O)c2ccc(Cl)cc2)c1 (stereo unspecified) | 1.26 | 0.1 | 5500 | –
N=C(N)Nc1cccc(C(=O)NNC(=O)CC(CC(=O)O)c2ccc(Cl)cc2)c1 (stereo unspecified) | 1.68 | 2 | > 1000 | –
Cc1ccnc(NCCCCC(=O)NNC(=O)NC(CC(=O)O)c2cccc3ccccc23)c1 (stereo unspecified) | 2.64 | 140 | – | –
Cc1ccnc(NCCCCC(=O)NNC(=O)CC(CC(=O)O)c2cc(Cl)cc(Cl)c2)c1 (stereo unspecified) | 3.19 | 9 | > 10000 | –
NC(N)=Nc1cccc(C(=O)NNC(=O)NC(CC(=O)O)c2ccc(F)cc2)c1 (stereo unspecified) | 0.86 | 6 | 1000 | –
N=C(N)Nc1cccc(C(=O)NNC(=O)NC(CC(=O)O)C(N)=O)c1 (stereo unspecified) | – | – | – | > 70
CC(C)[C@@H]1NC(=O)[C@H](CCCN=C(N)N)NC(=O)CNC(=O)[C@H](CC(=O)O)NC(=O)[C@H](Cc2ccccc2)NC1=O (cyclo(DGRVF)) | – | – | – | 415
N=C(N)Nc1cccc(C(=O)NNC(=O)CC(CC(=O)O)c2cc(Cl)cc(Cl)c2)c1 (stereo unspecified) | 2.24 | 2 | 1000 | –
COc1ccc(C(CC(=O)O)CC(=O)NNC(=O)c2cccc(NC(=N)N)c2)cc1 (stereo unspecified) | 1 | 1 | > 1000 | –
NC(N)=Nc1cccc(C(=O)NNC(=O)NC(CC(=O)O)c2cccc3ccccc23)c1 (stereo unspecified) | 1.7 | 27 | > 10000 | –
CC(=N)Nc1cccc(C(=O)NNC(=O)CC(CC(=O)O)c2cc(Cl)cc(Cl)c2)c1 (stereo unspecified) | 2.55 | 6 | – | –
NCCCC[C@H](NC(=O)[C@@H]1CCCN1C(=O)[C@H](CO)NC(=O)[C@H](CC(=O)O)NC(=O)CNC(=O)[C@H](CCCN=C(N)N)NC(=O)CN)C(=O)O | – | 1000 | > 10000 | 8
N=C(N)NCCCCC(=O)NNC(=O)NC(CC(=O)O)c1ccccc1 (stereo unspecified) | -0.26 | 40 | 1000 | –
